IMP-1 inh: blocks Pseudomonas aeruginosa IMP-1 metallo-beta-lactamase. purified IMP-1, nitrocefin hydrolysis, epi-absorbance fluorescence. inhibition, % at 5.6 µM. actives 0.45% (n = 290,000). AID 1556;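 active = inhibition above the mean plus 3 SD of all compounds in the same screening run, cut at about 4.5% in these data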;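 note: 0% = IMP-1 with DMSO and 100% = DMSO wells lacking enzyme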
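System: purified IMP-1 / Input: IMP-1 dispensed at 0.2 nM / Medium: 50 mM HEPES pH 7.1, 50 µM ZnSO4, 0.05% Brij 35 / Timing: 15 min enzyme–compound preincubation, then 25 min nitrocefin reaction, 25 °C / Technique: plate fluorescence quenching by hydrolysis product, ex 480/em 530 nm / Repeats: singlicate testing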
Fh CTSL1 inh: counter-screen for PFM18AAP inhibitors: inhibitors of F. hepatica cathepsin L1; actives 0.49% (n = 300,000); inhibition, % at 5.96 µM; recombinant F. hepatica cathepsin L1, Z-Leu-Arg-MCA fluorescence;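 active = inhibition above the mean of all tested compounds plus 3 SD, set per screening campaign, cut at about 17% in these data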;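 note: 0% = plate median of test compound wells and 100% = 1 µM Z-Phe-Ala-diazomethylketone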
T cell HTS: modulates CD8 T cell binding to vesicles; 2C CD8+ T cell-vesicle binding, flow cytometry; hits give low values; response (vesicle binding), % at 7 µM; actives 0.068% (n = 330,000); AID 2052;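 active = response, share of CD8 T cells binding vesicles, and their 90th percentile fluorescence all below set limits, cut at about 80% in these data, passing the limit was not always enough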;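 note: values below 100% mean blocked vesicle binding to the CD8+ T cells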
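Material: murine 2C transgenic CD8+ T lymphocytes / Also added: QL9-peptide-loaded Drosophila micro-vesicles bearing Ld, ICAM-1 and B7-1 / Schedule: binding step 1.5 h, 37 °C, antibody labelling 20 min, ice / Signal: flow cytometry, PE anti-B7-1 (FL2) versus Alexa647 anti-CD8 (FL8), PFA-fixed / Evaluation: percent CD8+ FL2 mean versus row control / Benchmarks: naked versus QL9-loaded vesicles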
UBC9 SUMO inh: SUMOylation inhibition; P63279; HTRF SUMOylation assay, SAE1/SAE2 + UBC9, in vitro; inhibition, % at 35 µM; actives 0.36% (n = 290,000); AID 2006; in the data active = inhibition above about 50%, passing the limit was not always enough; inconclusive = no clear call, values can overlap the other calls
VIM-2 inh: inhibitors of Pseudomonas aeruginosa VIM-2 metallo-beta-lactamase | AID 1527 | actives 0.89% (n = 290,000) | inhibition, % at 5.6 µM | purified VIM-2, nitrocefin hydrolysis, epi-absorbance fluorescence;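 active = inhibition above the mean of all tested compounds plus 3 SD, cutoff set per screening run, cut at about 7.5% in these data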;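 note: red hydrolysis product quenches plate fluorescence so inhibitors raise well fluorescence; 0% = enzyme with DMSO and 100% = DMSO without enzyme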
p-CIP stab down: lowers stability of the mouse p/CIP coactivator protein; actives 0.01% (n = 290,000); F442A p/CIP-EGFP cells, EGFP fluorescence, 16 h; Q05BA5; decrease of EGFP signal, % at 10 µM; AID 1984;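 active = EGFP signal decrease of at least 30% at 10 µM or well 3 SD below plate mean, unless failing retest; inactive = the rest, including hits failing retest or dose response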
* hit, by the source's call; i = inactive; ? = inconclusive; · = not tested or not shown. Shown are actives, neighbours in structure and some others; about 1.9% of the full set was active somewhere.

SMILES	IMP-1 inh	Fh CTSL1 inh	T cell HTS	UBC9 SUMO inh	VIM-2 inh	p-CIP stab down
CSc1nc(SCC(=O)O)c2sc3nc(-c4ccccc4)c4c(c3c2n1)CCC4	64*	·	·	-7	-1	-12
Cc1ccc(S(=O)(=O)CCN2C=CC(C(F)(F)F)=NCC2)cc1	-2	1	311	13	-6	-17
CN=Cc1nc(-c2ccccc2)oc1O	-2	7	230	22	-4	-8
O=c1c2[nH]c3ccc(Br)cc3c2ncn1CCCn1ccnc1	5.9*	1	498	13	5	-7
CSCCC(NC(=O)C1CCC(C)CC1)C(=O)NCCN1CCOCC1 (stereo not given)	-3	38*	198	17	-3	-8
O=C(O)c1ccc2cccnc2c1O	0	2	498	15	10*	5
CC(=O)Nc1ccc(S(=O)(=O)N(C)CC(=O)N/N=C/c2ccc(C(=O)O)cc2)cc1	2	-3	228	9	0	4
O=C(CNC(=O)c1ccccc1)OC(C(=O)c1ccccc1)c1ccccc1 (stereo not given)	-2	18*	337	9	-1	-4
N#Cc1ccc(NC(=O)C2=COCCO2)cc1	·	·	383	·	·	·
CC(C)c1ccc(O)c(NC(=O)c2ncn[nH]2)c1	-4	17*	591	12	-2	4
CCOc1cc(/C=C2\C(=N)N3N=C(CC)SC3=NC2=O)ccc1OCCOc1ccc(NC(C)=O)cc1	0	1	466	6	5	3
O=C(NN1C(=O)/C(=C/c2ccc(O)cc2)SC1=S)c1ccccc1O	4.8*	0	191	-15	1	-131
CCOC(=O)C1CCN(S(=O)(=O)c2c[nH]c(=O)[nH]c2=O)CC1	·	0	251	·	·	·
Cn1c(Cn2nnc3ccccc32)nnc1SCC(=O)N1c2ccccc2CCc2ccccc21	-4	0	440	8	-4	-13
O=C(Nc1nnc(S(=O)(=O)N2CCCC2)s1)c1ccccc1Br	-2	81*	309	12	0	8
Cc1cc(OC(C)C(=O)NCc2ccncc2)c2c(C)cc(=O)oc2c1 (stereo not given)	-5	1	231	26	0	-8
Cc1cc(C)c(NC(=O)CSc2nnc(SCC(=O)Nc3c(C)cc(C)cc3C)n2N)c(C)c1	7.2*	-1	174	26	-4	-10
CCC1(C)CC(C(N)=S)CCO1 (stereo not given)	5.3*	0	i	9	-1	-2
O=C(N/N=C/c1cc(Br)ccc1OC(=O)c1ccc(Br)cc1)c1ccncc1	-2	2	169	4	-2	-8
COc1cc2c(cc1OC)-c1c(OC)c(OC)cc3ccnc(c13)C2=O	-6	2	555	5	9.0*	-29
CNc1nc(SCc2ccccc2)nc(N2CCOCC2)n1	-1	1	313	-10	-3	8
COc1ccc(NC(=O)Nc2cccc3c2O[C@@H](CN(C)S(=O)(=O)c2cn(C)cn2)[C@@H](C)CN([C@H](C)CO)C3=O)cc1	·	·	429	·	·	·
CC(C)(C)N1C(=O)Cc2c1nc(N)c1c(N)nc(N3CCCCC3CO)c(C#N)c21 (stereo not given)	1	105*	544	100*	0	-14
Oc1ccc(CN2CCN(Cc3ccccc3)CC2)c2cccnc12	-2	-1	406	·	-1	·
COc1cccc(/C=N/NC(N)=S)c1OCc1ccccc1Cl	-2	7	222	-2	-3	10
SMILES	IMP-1 inh	Fh CTSL1 inh	T cell HTS	UBC9 SUMO inh	VIM-2 inh	p-CIP stab down
CC1(C)Cc2c(c(N3CCCCC3)[nH]c(=S)c2C#N)CS1	8.2*	·	·	18	-5	-15
Cc1ccc(Cl)cc1NC1=C/C(=N\S(=O)(=O)c2cccs2)c2ccccc2C1=O	-2	60*	241	49	-4	-17
CCOCCCn1c(=N)c(S(=O)(=O)c2ccccc2)cc2c(=O)n3cc(C)ccc3nc21	-3	0	244	22	11*	3
Cc1ccc(-c2nnc(SCC(=O)NC3CCCC3)n2C)cc1	-2	-3	200	3	2	-6
COC(=O)c1cccc(Nc2c3c(nc4ccccc24)CCC3)c1	-3	·	·	-14	8.1*	3
Cc1ccc(-c2cc(C(=O)O)n(-c3ccc(S(N)(=O)=O)cc3)n2)cc1	-1	3	296	14	-2	1
CNC(=O)/C(C#N)=C/c1c(N2CCCCCC2)nc2ccccn2c1=O	-2	5	231	-2	8.1*	5

Screening data as filed in PubChem.
